Measurements: ChEMBL document CHEMBL2429835
≈ marks a conversion by molar mass, not a printed value. Calls of active or inactive are those of the source. No cut-off for these calls is given here.

What was measured:
[1] = test system: Mycobacterium tuberculosis; assay: Antimycobacterial activity against cycloserine-resistant Mycobacterium tuberculosis ATCC 35826; format: functional
Summary of the method: (§1)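 Strain (H37Rv or ATCC single-drug-resistant isolates) grown to late log phase in 7H9 with 0.2% glycerol, 0.05% Tween80, 10% OADC. Cells washed into PBS, passed through 8 μm filter, frozen; CFU titred on 7H11 agar. MABA MIC is the lowest concentration giving ≥90% growth inhibition versus untreated controls.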

[2] = test system: Mycobacterium tuberculosis; assay: Antimycobacterial activity against kanamycin-resistant Mycobacterium tuberculosis ATCC 35827; format: functional; summary of the method: as §1
[3] = test system: Mycobacterium tuberculosis; assay: Antimycobacterial activity against streptomycin-resistant Mycobacterium tuberculosis ATCC 35820; format: functional; summary of the method: as §1
[4] = test system: Mycobacterium tuberculosis; assay: Antimycobacterial activity against isoniazid-resistant Mycobacterium tuberculosis ATCC 35822; format: functional; summary of the method: as §1
[5] = test system: Mycobacterium tuberculosis; assay: Antimycobacterial activity against rifampin-resistant Mycobacterium tuberculosis ATCC 35838; format: functional; summary of the method: as §1
[6] = test system: Mycobacterium tuberculosis variant bovis BCG; assay: Antimycobacterial activity against Mycobacterium bovis BCG ATCC 35734 at 100 ug/ml after 8 days by microplate Alamar blue assay; format: functional, organism-based
Summary of the method: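 MABA in 7H12 (M. abscessus, M. bovis BCG) or 7H9 (others). Pre-dye incubation: M. abscessus 37 °C 3 days; BCG 37 °C 7 days; M. chelonae 30 °C 3 days; M. marinum 30 °C 5 days; M. avium and M. kansasii 37 °C 6 days. Then 20% Tween80 plus Alamar blue added: 4 h (abscessus), 6 days (chelonae), 1 day (others). Tested at 100 μg/mL.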

Row | SMILES | MIC90 [1] | MIC90 [2] | MIC90 [3] | MIC90 [4] | MIC90 [5] | Activity [6]
1 | O=[N+]([O-])c1cn2c(n1)OC[C@@H](OCc1ccc(OC(F)(F)F)cc1)C2 [PRETOMANID] | 0.18 mg/L (≈ 0.501 µM) | 0.34 mg/L (≈ 0.946 µM) | 0.17 mg/L (≈ 0.473 µM) | 0.05 mg/L (≈ 0.139 µM) | 0.07 mg/L (≈ 0.195 µM) | –
2 | NC[C@H]1O[C@H](O[C@H]2[C@H](O)[C@@H](O[C@H]3O[C@H](CO)[C@@H](O)[C@H](N)[C@H]3O)[C@H](N)C[C@@H]2N)[C@H](O)[C@@H](O)[C@@H]1O [KANAMYCIN] | 1.12 mg/L (≈ 2.31 µM) | > 25 mg/L | 0.76 mg/L (≈ 1.57 µM) | 0.72 mg/L (≈ 1.49 µM) | 0.73 mg/L (≈ 1.51 µM) | –
3 | CN[C@@H]1[C@H](O[C@H]2[C@H](O[C@H]3[C@H](O)[C@@H](O)[C@H](N=C(N)N)[C@@H](O)[C@@H]3N=C(N)N)O[C@@H](C)[C@]2(O)C=O)O[C@@H](CO)[C@H](O)[C@H]1O [STREPTOMYCIN] | 0.53 mg/L (≈ 0.911 µM) | 1.48 mg/L (≈ 2.54 µM) | > 9.31 mg/L | 0.56 mg/L (≈ 0.963 µM) | 0.47 mg/L (≈ 0.808 µM) | –
4 | O=c1cc(-c2ccccc2)c2ccc(Cl)cc2o1 | 47.3 mg/L (≈ 184 µM) | 47.4 mg/L (≈ 185 µM) | 46.9 mg/L (≈ 183 µM) | 76.5 mg/L (≈ 298 µM) | 45.4 mg/L (≈ 177 µM) | inactive
5 | CO[C@H]1/C=C/O[C@@]2(C)Oc3c(C)c(O)c4c(O)c(c(/C=N/N5CCN(C)CC5)c(O)c4c3C2=O)NC(=O)/C(C)=C\C=C\[C@H](C)[C@H](O)[C@@H](C)[C@@H](O)[C@@H](C)[C@H](OC(C)=O)[C@@H]1C [RIFAMPIN] | 0.02 mg/L (≈ 0.0243 µM) | 0.02 mg/L (≈ 0.0243 µM) | 0.09 mg/L (≈ 0.109 µM) | 0.04 mg/L (≈ 0.0486 µM) | > 3.29 mg/L | –
6 | CCOC(=O)c1c(-c2ccccc2)c2cc(Cl)ccc2oc1=O | > 100 mg/L | > 100 mg/L | 49.5 mg/L (≈ 151 µM) | 44.7 mg/L (≈ 136 µM) | 46.6 mg/L (≈ 142 µM) | inactive
7 | N[C@@H]1CONC1=O [CYCLOSERINE] | > 10.2 mg/L | 4.9 mg/L (≈ 48 µM) | 4.9 mg/L (≈ 48 µM) | 5 mg/L (≈ 49 µM) | 4.8 mg/L (≈ 47 µM) | –
8 | NNC(=O)c1ccncc1 [ISONIAZID] | 0.04 mg/L (≈ 0.292 µM) | 0.07 mg/L (≈ 0.51 µM) | 0.03 mg/L (≈ 0.219 µM) | > 2.19 mg/L | 0.03 mg/L (≈ 0.219 µM) | –
9 | O=c1cc(-c2ccccc2)c2cc(Cl)ccc2o1 | – | – | – | – | – | inactive
10 | CCOC(=O)c1c(-c2ccccc2)c2ccc(Cl)cc2oc1=O | 47.3 mg/L (≈ 144 µM) | 43.9 mg/L (≈ 134 µM) | 46.9 mg/L (≈ 143 µM) | 31.7 mg/L (≈ 96.4 µM) | 44.7 mg/L (≈ 136 µM) | inactive
